Source: PubChem BioAssay (The Scripps Research Institute Molecular Screening Center)
Shown are actives, neighbours in structure and some others; about 1.6% of the full set was active somewhere.
SIAE primary – blocks human sialic acid acetylesterase; Q9HAT2; SIAE FP-Rh probe binding, fluorescence polarization; inhibition, % at 9.66 µM; actives 0.69% (n = 370,000); AID 1053197;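 active = inhibition above a cutoff: mean of compounds within the control limits plus 3 SD of those, cut at about 17% in these data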;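 also: 0% = plate median of compound wells and 100% = probe without SIAE protein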
Target sequence (Q9HAT2 whole entry, looked up): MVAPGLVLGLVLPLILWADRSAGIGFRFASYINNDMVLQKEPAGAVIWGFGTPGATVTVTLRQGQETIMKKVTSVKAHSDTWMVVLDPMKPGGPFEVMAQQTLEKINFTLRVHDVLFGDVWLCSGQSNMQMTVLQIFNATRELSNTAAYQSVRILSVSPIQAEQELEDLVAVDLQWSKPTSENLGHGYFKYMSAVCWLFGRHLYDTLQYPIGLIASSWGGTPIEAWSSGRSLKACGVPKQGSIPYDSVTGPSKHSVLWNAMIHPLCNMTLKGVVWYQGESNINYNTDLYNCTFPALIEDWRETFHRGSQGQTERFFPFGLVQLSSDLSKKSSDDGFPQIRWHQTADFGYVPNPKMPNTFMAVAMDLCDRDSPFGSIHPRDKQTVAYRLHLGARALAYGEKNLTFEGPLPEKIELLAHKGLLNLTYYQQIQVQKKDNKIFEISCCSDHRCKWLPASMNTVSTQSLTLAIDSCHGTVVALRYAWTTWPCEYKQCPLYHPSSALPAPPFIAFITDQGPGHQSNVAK
TCR CD3 inh – blocks the human TCR-CD3 interaction. TAMRA-labeled TCR probe fluorescence, biochemical. inhibition, % at 9.4 µM. actives 0.37% (n = 360,000);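 also: recombinant mutant TCR 2C K166C tagged with TAMRA read by polarization; 0% = receptor in buffer alone and 100% = receptor with positive control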
HTRA1 inhibitor – blocks human HTRA1 serine peptidase; inhibition, % at 5.96 µM; Q92743; recombinant HTRA1, FP-rhodamine activity-based probe, fluorescence polarization; actives 0.5% (n = 340,000); in the data active = inhibition above about 36%;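 also: 0% = enzyme with DMSO and 100% = wells lacking enzyme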
mABHD4 FP – ABHD4 (mouse) inhibition, primary FP screen | inhibition, % at 8.92 µM | purified mABHD4, FP-Rh probe fluorescence polarization | actives 0.54% (n = 370,000);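 active = inhibition exceeding the mean over every tested compound plus 3 SD, cut at about 30% in these data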;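 also: 0% = plate median of compound wells and 100% = S159A mutant with DMSO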
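system = mouse ABHD4 enzyme, wild type | medium = HEPES pH 7.0, NaCl, Pluronic buffer | also added = FP-Rh probe | incubation = Enzyme–compound pre-incubation 45 min, then probe 60 min, both 25 °C | technique = fluorescence polarization, excitation 525 nm, emission 598 nm, BODIPY TMR filters | controls = S159A mutant high control, sample median low control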
DAGLB inh – blocks human DAGLB lipase activity. Q8NCG7. HEK293T DAGLB membrane lysate, EnzChek fluorogenic substrate. inhibition, % at 5.17 µM. actives 0.059% (n = 340,000). AID 504411; in the data active = inhibition above about 34%;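 also: 0% = enzyme with vehicle and 100% = wells lacking enzyme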
BSA probe FL – BSA probe counter-screen for TCR-CD3 inhibitors; AID 652035; shares compounds with TCR CD3 inh; TAMRA-labeled BSA probe fluorescence counterscreen; actives 10% (n = 1,200); inhibition, % at 9.4 µM; in the data active = inhibition above about 23%;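 also: 0% = buffer low control and 100% = reference high control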
TCR-CD3 conf – TCR-CD3 interaction inhibition, confirmation. shares compounds with TCR CD3 inh. AID 652036. actives 48% (n = 1,200). TAMRA-labeled TCR probe fluorescence binding assay. inhibition, % at 9.4 µM
Active calls of the source: *; . = no result shown. Rule as the data show it, unless noted: active = inhibition above about 19%; inactive = the rest.

SMILES	SIAE primary	TCR CD3 inh	HTRA1 inhibitor	mABHD4 FP	DAGLB inh	BSA probe FL	TCR-CD3 conf
Cc1ccc(-c2[nH]c3cc(C(=O)NCCCn4ccnc4)ccc3c(=O)c2O)cc1	18*	41*	29	13	-1	-5	49*
Nc1[nH]c(C(=O)c2ccccc2)c(-c2ccc(Cl)cc2Cl)c1C(=O)NCCC1=CCCCC1	-5	.	.	-6	.	.	.
Clc1ccc2nc(CSCc3ccccc3)cn2c1	1	39*	1	-5	-2	2	1
COc1ccc(N2CC(C(=O)N3CCCC(C)C3)CC2=O)cc1 (stereo not drawn)	2	142*	3	-5	-1	0	0
CCn1c2ccccc2c2cc(NC(=O)COC(=O)c3cccc(F)c3F)ccc21	-1	.	.	0	.	.	.
c1ccc(CC(Nc2cccnc2)c2ccccc2)cc1 (stereo not drawn)	-2	-7	.	-13	.	.	.
NC(=O)c1ccc(-n2nnnc2SCC(=O)c2ccc(O)c(O)c2)cc1	5	28*	29	23	3	-10	39*
O=C(COC(=O)c1cc(S(=O)(=O)N2CCCC2)ccc1O)Nc1ccc(S(=O)(=O)N2CCOCC2)cc1	-3	3	3	1	1	.	.
CCCC(=O)NNC(=O)c1c(O)c2ccccc2[nH]c1=O	1	34*	15	2	0	-2	28*
CC(C)(C)OC(=O)NCc1cc2c(cc1/C=C/S(=O)(=O)NC1CCCC1)OCO2	-2	.	.	-4	.	.	.
O=C(NNC(=O)c1cc2ccccc2cc1O)NC1CCCCC1	7	22*	28	13	5	-11	18
Cc1ccc(CNC(=O)c2ccc(CS(=O)(=O)c3ccccc3)o2)cc1	2	2	-6	5	3	.	.
COc1ccc(Cn2cc(COC(=O)NCCc3c[nH]c4ccccc34)nn2)cc1	8	.	.	-4	.	.	.
CCn1c2ccccc2c2cc(NC(=O)COC(=O)c3ccc(F)cc3F)ccc21	2	.	.	1	.	.	.
COc1cc2cc3c(N)c(C(=O)Nc4sc(C)c(C)c4C#N)sc3nc2cc1OC	-34	24*	12	-10	-2	-14	3
O=C(CSc1nnc(Cc2cccs2)n1-c1ccccc1)Nc1ccccc1-c1ccccc1	1	.	.	-2	.	.	.
CC1=NN(C(=O)c2ccccc2F)C(O)(c2ccc(Cl)cc2)C1 (stereo not drawn)	-4	23*	22	0	0	-9	18
COc1ccc2[nH]c3c(NCCCOC(C)C)ncnc3c2c1	-2	-9	-8	5	1	.	.
CCOC(=O)C1=C(C)NC2=C(C(=O)c3ccccc32)C1c1cccc2ccccc12 (stereo not drawn)	7	3	-6	21	13	.	.
O=[N+]([O-])c1ccc(CN2CCOCCOCCN(Cc3ccc([N+](=O)[O-])cc3Cl)CCOCC2)c(Cl)c1	2	.	.	4	.	.	.
COCCN(C(=O)COC(=O)c1cc2c(s1)CCC2)c1c(N)n(Cc2ccccc2)c(=O)[nH]c1=O	9	27*	7	20	3	-15	37*
CCCn1cnc2cc(NCc3ccccn3)ccc21	5	-3	5	6	-1	.	.
COc1ccc(-c2nn(-c3ccccc3)cc2/C=C/C(=O)N(C)CC(=O)Nc2cccc(F)c2)cc1OC	-89	26*	-120	-101	-4	13	26*
CC(C)C(C(=O)NCc1ccccc1)N1CCN(CCN2CCOCC2)CC1 (stereo not drawn)	-6	-1	.	3	.	.	.
CCC(C)(C)NC(=O)Cc1ccc(Cl)cc1	1	33*	.	1	.	-7	-1
CC(=O)NC12CC3CC(C1)CC(C(=O)N1CCN(S(=O)(=O)c4ccc(C(C)C)cc4)CC1)(C3)C2	9	-11	-7	-2	1	.	.
CCCCc1c(-c2ccccc2OC)ncn1C1CCCCC1	9	21*	.	6	.	1	4
CN(CCc1ccccn1)C(=O)CC1C(=O)NCCN1Cc1ccc(-c2ccccc2)cc1 (stereo not drawn)	7	-5	0	-8	0	.	.
O=C(Nc1ccccc1Cl)O[C@@H]1CC[C@@]23CCCN2C(=O)CCC[C@H]3C1	-2	.	.	0	.	.	.
